Data set [1] in a line: Drug level in Sprague-Dawley rat bronchoalveolar lavage fluid at 10 mg/kg, iv administered as single bolus dose measured after 3 hrs. The format is ADME, organism-based, Lung. Also noted: dose 10 mg/kg, route intravenous. The settings on record: read-out: Drug uptake.
The subject of data set [2] is Respiratory syncytial virus. Nature of the data set: Antiviral activity against respiratory syncytial virus long strain infected in cotton rat assessed as log reduction in epithelial lining fluid viral load at 12.5 mg/kg, sc single dose administered 24 hrs before viral infection by qRT-PCR assay. In kind it is functional. The settings on record: route subcutaneous. Put shortly:
(§1)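 Nanocrystal suspension was given as a single s.c. dose to cotton rats (six per cohort). RSV Long (10⁶ PFU) was inoculated intranasally 24 h later. On day 4, BALF from a single 2.5 ml PBS lavage was lysed with DTT and lysis buffer, and RNA was extracted with an internal control. Monoplex real-time RT-PCR was run in duplicate against an eight-point 10-fold RSV RNA standard. Titers were urea-corrected to ELF; reduction was taken versus untreated controls.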
A general note: In qPCR the cycle at which signal appears reflects the starting amount.

Data set [3] is described as follows: Drug level in cotton rat bronchoalveolar lavage fluid at 10 mg/kg, iv administered as single bolus dose measured after 3 hrs. The format is ADME, organism-based, Lung. Also noted: dose 10 mg/kg, route intravenous. To be noted: read-out: Drug uptake.
The nature of data set [4]: Drug level in Sprague-Dawley rat plasma at 10 mg/kg, iv administered as single bolus dose measured after 3 hrs. On the set-up: dose 10 mg/kg, route intravenous. The settings on record: read-out: Drug uptake. In kind it is ADME, organism-based.
Data set [5] is described as follows: Drug level in cotton rat epithelial lining fluid at 10 mg/kg, iv administered as single bolus dose measured after 3 hrs. The format is ADME, organism-based. Also noted: dose 10 mg/kg, route intravenous. The settings on record: read-out: Drug uptake.
Data set [6] deals with Respiratory syncytial virus. Nature of the data set: Antiviral activity against respiratory syncytial virus long strain infected in cotton rat assessed as log reduction in epithelial lining fluid viral load at 100 mg/kg, sc single dose administered 24 hrs before viral infection by qRT-PCR assay. The format is functional. The settings on record: route subcutaneous. An outline of the steps: as §1

For data set [7], the system named is Respiratory syncytial virus. Nature of the data set: Antiviral activity against respiratory syncytial virus long strain infected in cotton rat assessed as log reduction in epithelial lining fluid viral load at 50 mg/kg, sc single dose administered 24 hrs before viral infection by plaque assay. The format is functional. To be noted: route subcutaneous. An outline of the steps: (§2)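 Cotton rats (60–100 g, six per dose cohort) received one s.c. dose of an aqueous slow-release nanocrystal suspension. At 24 h they were anesthetized with isoflurane and given 10⁶ PFU RSV Long intranasally in 0.1 ml. On day 4 lungs were lavaged once with 2.5 ml PBS. BALF supernatant was plaque-titrated on Vero cells (7 days, 37°C, methylene blue). Titers were urea-corrected to ELF; log reduction was taken versus untreated infected controls.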

For data set [8], the system named is Respiratory syncytial virus. Nature of the data set: Antiviral activity against respiratory syncytial virus long strain infected in cotton rat assessed as log reduction in epithelial lining fluid viral load at 25 mg/kg, sc single dose administered 24 hrs before viral infection by plaque assay. The format is functional. To be noted: route subcutaneous. An outline of the steps: as §2

The nature of data set [9]: AUC (0 to 24 hrs) in Sprague-Dawley rat bronchoalveolar lavage fluid at 10 mg/kg, iv administered as single bolus dose. The format is ADME, organism-based, Lung. On the set-up: time < 24 hr, dose 10 mg/kg, route intravenous. To be noted: in vivo.
For data set [10], the system named is Respiratory syncytial virus. Nature of the data set: Antiviral activity against respiratory syncytial virus long strain infected in cotton rat assessed as log reduction in epithelial lining fluid viral load at 25 mg/kg, sc single dose administered 24 hrs before viral infection by qRT-PCR assay. In kind it is functional. To be noted: route subcutaneous. An outline of the steps:
as §1

A further data set has as its system Plasma. Nature of the data set: Drug level in cotton rat plasma at 12.5 - 200 mg/kg, sc administered as single dose measured after 24 hrs. The settings on record: in vivo. The format is ADME, organism-based. On the set-up: dose 200 mg/kg, route subcutaneous.
The nature of data set [11]: Volume of distribution at steady state in Sprague-Dawley rat plasma at 10 mg/kg, iv administered as single bolus dose. In kind it is ADME, organism-based. Also noted: dose 10 mg/kg, route intravenous. To be noted: read-out: Vdss.
For data set [12], the system named is Respiratory syncytial virus. Nature of the data set: Antiviral activity against respiratory syncytial virus long strain infected in cotton rat assessed as maximum reduction in epithelial lining fluid viral load at 200 ng/ml plasma concentration. The format is functional. On the set-up: scale not given: the % may be the effect or the level left. An outline of the steps: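 Plasma was drawn at 24 h after single s.c. nanocrystal doses (12.5–200 mg/kg) to cotton rats, just before intranasal RSV inoculation, and assayed by LC-MS/MS. Individual day-4 plaque-assay ELF titer reductions were plotted against this plasma concentration and fitted to a simple E_max model, E = (E_max × C24h)/(C24h + EC50).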

The test system of data set [13] is Respiratory syncytial virus. Nature of the data set: Antiviral activity against respiratory syncytial virus long strain infected in cotton rat assessed as log reduction in epithelial lining fluid viral load at 50 mg/kg, sc single dose administered 24 hrs before viral infection by qRT-PCR assay. In kind it is functional. The settings on record: route subcutaneous. An outline of the steps: as §1

Data set [14] is described as follows: AUC (0 to 24 hrs) in Sprague-Dawley rat plasma at 10 mg/kg, iv administered as single bolus dose. In kind it is ADME, organism-based. Also noted: time < 24 hr, dose 10 mg/kg, route intravenous.
Data set [15] deals with Respiratory syncytial virus. Nature of the data set: Antiviral activity against respiratory syncytial virus long strain infected in cotton rat assessed as log reduction in epithelial lining fluid viral load at 200 mg/kg, sc single dose administered 24 hrs before viral infection by plaque assay. To be noted: route subcutaneous. In kind it is functional. Put shortly: as §2

Another data set relates to Lung. Nature of the data set: AUC (0 to 24 hrs) in Sprague-Dawley rat lung tissue at 10 mg/kg, iv administered as single bolus dose. The format is ADME, organism-based. On the set-up: time < 24 hr, dose 10 mg/kg, route intravenous. The settings on record: in vivo.
Data set [16] relates to Respiratory syncytial virus. Nature of the data set: microbe, parasite or virus in culture. The settings on record: human respiratory syncytial virus, long, HeLaM.
Data set [17] relates to Respiratory syncytial virus. Nature of the data set: Antiviral activity against respiratory syncytial virus long strain infected in cotton rat assessed as log reduction in epithelial lining fluid viral load at 200 mg/kg, sc single dose administered 24 hrs before viral infection by qRT-PCR assay. In kind it is functional. To be noted: route subcutaneous. An outline of the steps: as §1

Data set [18] can be described thus: Ratio of AUC (0 to 24 hrs) in Sprague-Dawley rat lung tissue to plasma. In kind it is ADME.
Data set [19] deals with Respiratory syncytial virus. Nature of the data set: Antiviral activity against respiratory syncytial virus long strain infected in cotton rat assessed as log reduction in epithelial lining fluid viral load at 100 mg/kg, sc single dose administered 24 hrs before viral infection by plaque assay. The format is functional. The settings on record: route subcutaneous. Put shortly:
as §2

Data set [20] in a line: Clearance in Sprague-Dawley rat plasma at 10 mg/kg, iv administered as single bolus dose. The format is ADME, organism-based. On the set-up: dose 10 mg/kg, route intravenous.
Data set [21] is described as follows: Drug level in Sprague-Dawley rat lung tissue at 10 mg/kg, iv administered as single bolus dose measured after 3 hrs. The format is ADME, organism-based. On the set-up: dose 10 mg/kg, route intravenous. To be noted: read-out: Drug uptake.
Data set [22] concerns Respiratory syncytial virus. Nature of the data set: Antiviral activity against respiratory syncytial virus long strain infected in cotton rat assessed as log reduction in epithelial lining fluid viral load at 12.5 mg/kg, sc single dose administered 24 hrs before viral infection by plaque assay. The format is functional. The settings on record: route subcutaneous. An outline of the steps:
as §2

We go through one molecule from ChEMBL document CHEMBL1687801, “Pharmacokinetics-pharmacodynamics of a respiratory syncytial virus fusion inhibitor in the cotton rat model” (Antimicrob Agents Chemother, 2010).

SMILES strings stand for the structures. Values after ≈ are worked out from the molar mass of the structure shown.

`Cc1ccc(CCCO)c(NCc2ccc3nc(NCCCN4CCOCC4)n(Cc4nc(C)ccc4O)c3c2)c1`: the concentration at 3 h in data set [1] stood at 11 ng/mL; in data set [3], 23 ng/mL; in data set [4], 63 ng/mL; in [5] it was 392 ng/mL; in data set [21], 9400 ng/mL. The log10PFU/ml in [2] came to 0.5; in data set [6], 1.7; in data set [7] it was 0.4; in data set [8] it was 0.3; in [10], 0.6; in data set [13], 1.1. Moreover, the log10PFU/ml was 1.2 in data set [15], 2.2 in [17], 0.8 in data set [19] and 0.2 in [22]. The AUC worked out at 170 ng·h/mL in data set [9] and 131000 ng·h/mL with Lung. Besides, the Drug uptake entry in the data set with Plasma is listed as “Active”. The Vd in [11] amounted to 55 L/kg. In addition, the Activity in data set [12] turned out to be 50%. In data set [14], this molecule registered an AUC(0-t) at 24 h of 1100 ng·h/mL. The molecule further came in with an EC50 in data set [16] of 0.07 ng/mL (≈ 0.125 nM). For the same molecule, the Kp in data set [18] was 122. In addition, the clearance in [20] was 143 mL/min/kg.

In general, AUC refers to the area under the concentration-time curve, a measure of exposure. One may read the AUC(0-t) as exposure summed from dosing to a finite time, without extrapolation to infinity. The term EC50 denotes the concentration giving half of the maximal effect. As a reminder, the Kp is tissue or fluid exposure divided by exposure in the circulation. The clearance is the volume of plasma or blood freed of the substance per unit of time.
